Data on one compound can be found in ChEMBL document CHEMBL1275301, “Antihypertensive activity of newer 1,4-dihydro-5-pyrimidine carboxamides: synthesis and pharmacological evaluation” (2010).

SMILES strings stand for the structures. Activity calls are given as the source filed them. The calls are words filed in the database; no cut-off is given here.

Assay [1] deals with Rattus norvegicus. Briefly: Antihypertensive activity against DOCA-salt induced hypertension in albino rat assessed as reduction in systolic blood pressure at 10 mg/kg, po up to 360 mins by tail-cuff method. Type of assay: functional, organism-based. Set-up: dose 10 mg/kg. As to conditions: Artery. A digest of the protocol:
(§1)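 Rats given DOCA 20 mg/kg s.c. twice weekly in olive oil for 4 weeks, with 1% w/v NaCl as drinking water, reaching systolic 160–180 mm Hg. Rats were trained in restrainer and tail-cuff sessions. Compounds in 0.5% CMC were dosed at 10 mg/kg by oral feeding needle, with vehicle and nifedipine groups. BP was read before dosing and after, with the tail warmed at 37 °C for 2–5 min. Each compound was run three times in one week and readings averaged.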

The test system of assay [2] is Rattus norvegicus. The assay is described as follows: Antihypertensive activity against DOCA-salt induced hypertension in albino rat assessed as reduction in systolic blood pressure at 10 mg/kg, po after 900 mins by tail-cuff method. The format is functional. As to conditions: Artery, 15 h. A digest of the protocol:
as §1

The subject of assay [3] is Rattus norvegicus. The assay is described as follows: Antihypertensive activity against DOCA-salt induced hypertension in albino rat assessed as reduction in systolic blood pressure at 10 mg/kg, po after 720 mins by tail-cuff method. Type of assay: functional. As to conditions: Artery, 12 h. A digest of the protocol: as §1
In assay [4] the test system is Rattus norvegicus. The assay is described as follows: Antihypertensive activity against DOCA-salt induced hypertension in albino rat assessed as reduction in systolic blood pressure at 10 mg/kg, po after 600 mins by tail-cuff method. Type of assay: functional. As to conditions: Artery, 10 h. A digest of the protocol: as §1
In assay [5] the test system is Rattus norvegicus. The assay is described as follows: Antihypertensive activity against DOCA-salt induced hypertension in albino rat assessed as reduction in systolic blood pressure at 10 mg/kg, po after 360 mins by tail-cuff method. As to conditions: Artery, 6 h. Type of assay: functional. A digest of the protocol: as §1
The test system of assay [6] is Rattus norvegicus. Briefly: Antihypertensive activity against DOCA-salt induced hypertension in albino rat assessed as reduction in systolic blood pressure at 10 mg/kg, po after 300 mins by tail-cuff method. The format is functional. The following applies: Artery, 5 h. A digest of the protocol:
as §1

The test system of assay [7] is Rattus norvegicus. Briefly: Antihypertensive activity against DOCA-salt induced hypertension in albino rat assessed as reduction in systolic blood pressure at 10 mg/kg, po after 240 mins by tail-cuff method. Type of assay: functional. As to conditions: Artery, 4 h. A digest of the protocol: as §1
Assay [8] deals with Rattus norvegicus. Briefly: Antihypertensive activity against DOCA-salt induced hypertension in albino rat assessed as reduction in systolic blood pressure at 10 mg/kg, po after 180 mins by tail-cuff method. Type of assay: functional. The following applies: Artery, 3 h. A digest of the protocol: as §1
For assay [9], the system named is Rattus norvegicus. Briefly: Antihypertensive activity against DOCA-salt induced hypertension in albino rat assessed as reduction in systolic blood pressure at 10 mg/kg, po after 120 mins by tail-cuff method. The following applies: Artery, 2 h. Type of assay: functional. A digest of the protocol:
as §1

Assay [10] has as its system Rattus norvegicus. Briefly: Antihypertensive activity against DOCA-salt induced hypertension in albino rat assessed as reduction in systolic blood pressure at 10 mg/kg, po after 60 mins by tail-cuff method. The format is functional. As to conditions: Artery, 1 h. A digest of the protocol: as §1
The subject of assay [11] is Rattus norvegicus. The assay is described as follows: Antihypertensive activity against DOCA-salt induced hypertension in albino rat assessed as reduction in systolic blood pressure at 10 mg/kg, po after 30 mins by tail-cuff method. The format is functional. The following applies: Artery, 0.5 h. A digest of the protocol: as §1
Assay [12] has as its system Rattus norvegicus. Briefly: Antihypertensive activity against DOCA-salt induced hypertension in albino rat assessed as reduction in systolic blood pressure at 10 mg/kg, po after 15 mins by tail-cuff method. Type of assay: functional. The following applies: Artery, 0.25 h. A digest of the protocol:
as §1

For the compound `COc1ccc(C2N=C(SCc3ccc(Cl)cc3)NC(C)=C2C(=O)Nc2ccc(F)cc2)cc1OC` (configuration not stated), in the assay on Rattus norvegicus [1], the outcome was Active. The inhibition in vivo (in general, the change of the read-out against control, counted positive when it falls) at 10 mg/kg in the assay with Rattus norvegicus [2] is 20%; in the assay with Rattus norvegicus [3] it was 22.2%; in the assay on Rattus norvegicus [4], 26.7%; in the assay with Rattus norvegicus [5] it was 37.1%; in the assay with Rattus norvegicus [6], 31.3%; with Rattus norvegicus [7], 24.1%. Also, the inhibition in vivo at 10 mg/kg with Rattus norvegicus [8] is 20.1%; in the assay on Rattus norvegicus [9], 15.5%; with Rattus norvegicus [10], 10.3%; in the assay on Rattus norvegicus [11], 5.7%; with Rattus norvegicus [12] it was 3.1%.
